Source: PubChem (The Scripps Research Institute Molecular Screening Center)
An excerpt weighted towards active compounds, which were near 2.3% of everything screened.
OXTR potentiate = human OXTR potentiators, primary screen, fluorescence, CHO-OTR cells, Fluo-8 calcium; Fluo-8 calcium fluorescence, potentiator mode; 0% = oxytocin EC15, 100% = EC100; activation, % at 3 µM; Oxytocin receptor (Homo sapiens), P30559; 320,000 tested, 0.061% active;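 active = activation above that plate's cutoff, the mean activation of tested compounds plus 3 SD, cut at about 6.6% in these data, passing the limit was not always enough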
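System: human OTR in CHO cells / Also added: sub-maximal oxytocin, roughly EC15 / Control set: EC15 oxytocin low, 75 nM oxytocin high / Schedule: 6 min compound pre-incubation at room temperature, 100 s kinetic read / Compound: single-point 3.0 µM / Replication: singlicate / Technique: Fluo-8 calcium dye fluorescence / Read-out basis: % activation of max/min ratio relative to oxytocin controls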
TAAR1 agonist = human TAAR1 agonists, primary screen, Fluo-8 calcium fluorescence, CHO RD-HGA16 cells | Trace amine-associated receptor 1 (Homo sapiens), Q96RJ0 | vehicle wells 0%, saturating PEA agonist 100% | activation, % at 3 µM | 360,000 tested, 0.99% active | AID 624467, 2012;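 active = activation above the mean activation of all test compounds in the run plus 3 SD, cut at about 38% in these data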
Target sequence (Q96RJ0 whole entry, looked up): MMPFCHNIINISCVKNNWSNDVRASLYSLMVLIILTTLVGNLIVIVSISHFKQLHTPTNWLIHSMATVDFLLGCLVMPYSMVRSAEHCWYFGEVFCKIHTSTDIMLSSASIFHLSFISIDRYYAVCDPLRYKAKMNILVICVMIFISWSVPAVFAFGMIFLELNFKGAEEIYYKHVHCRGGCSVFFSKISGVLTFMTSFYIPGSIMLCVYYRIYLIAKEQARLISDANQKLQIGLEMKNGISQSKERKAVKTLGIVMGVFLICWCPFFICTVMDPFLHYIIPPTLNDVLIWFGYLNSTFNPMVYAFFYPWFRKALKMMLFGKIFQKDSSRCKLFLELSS
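test system = CHO RD-HGA16 cells carrying human TAAR1 plus Gα16 | schedule = 17-24 h seeding, 75 min 37 °C dye, 30 min RT | compound dosing = 3 µM single concentration | control set = DMSO and PEA EC100 | replicates = n 1 | signal = Fluo-8 fluorescence, 5 s baseline then 140 s kinetic read | measure = percent activation vs PEA EC100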
TAAR1 antag = human TAAR1 antagonists, primary screen, Fluo-8 calcium fluorescence, CHO RD-HGA16 cells; Trace amine-associated receptor 1 (Homo sapiens), Q96RJ0; antagonist; inhibition, % at 3 µM; 360,000 tested, 1.5% active;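 active = inhibition above a per-plate cutoff, the mean inhibition of test compounds on that plate plus 3 SD, cut at about 49% in these data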
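Test system: CHO RD-HGA16 cells bearing hTAAR1 | Reagent: β-PEA, EC80 | Compound dosing: 3 µM, single point | Schedule: Dye loading 75 min at 37 °C, then 30 min room temperature | Signal: Calcium fluorescence with Fluo-8 | Evaluation: Percent inhibition of PEA-evoked calcium signal, max/basal emission ratio | Control set: DMSO-only wells and EC80 β-PEA-stimulated wells | Repeats: Singlicate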
V1R ag counter = agonists of human V1a receptor, primary screen, counter-screen for OXTR agonist project, fluorescence, CHO-V1R cells. Fluo-8 calcium fluorescence, agonist mode; 0% DMSO, 100% 3 nM vasopressin. AID 2797, 2010. activation, % at 3 µM. 320,000 tested, 0.25% active. Vasopressin V1a receptor (Homo sapiens), P37288;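 active = activation above the mean activation of all tested compounds plus 3 SD, per screening run, cut at about 20% in these data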;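 note: signal is peak over basal fluorescence ratio across a 100 second FLIPR read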
Target sequence (P37288 whole entry, looked up): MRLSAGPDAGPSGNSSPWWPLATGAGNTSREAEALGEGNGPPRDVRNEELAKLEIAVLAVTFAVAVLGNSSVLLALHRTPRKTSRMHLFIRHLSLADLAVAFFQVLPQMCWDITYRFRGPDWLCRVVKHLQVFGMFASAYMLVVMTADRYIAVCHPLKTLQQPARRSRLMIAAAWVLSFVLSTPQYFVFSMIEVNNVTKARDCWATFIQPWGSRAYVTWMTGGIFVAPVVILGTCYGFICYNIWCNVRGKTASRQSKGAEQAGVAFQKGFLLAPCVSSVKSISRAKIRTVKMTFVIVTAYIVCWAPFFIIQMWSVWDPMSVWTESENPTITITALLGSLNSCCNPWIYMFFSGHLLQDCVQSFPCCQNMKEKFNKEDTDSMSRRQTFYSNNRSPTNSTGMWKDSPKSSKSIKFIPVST
OXTR ag = human OXTR agonists, primary screen, fluorescence, CHO-OTR cells, Fluo-8 calcium. Oxytocin receptor (Homo sapiens), P30559. Fluo-8 calcium fluorescence; normalized: DMSO 0%, oxytocin 100%. activation, % at 3 µM. 320,000 tested, 0.32% active;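 active = activation above the mean of all tested compounds plus 3 SD, cutoff set per screening run, cut at about 20% in these data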;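 note: peak over basal fluorescence ratio from a 100 s FLIPR kinetic read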
nonsel antag count = nonselective antagonists in TAAR1 counter-screen cells, counter-screen for hTAAR1 antagonist project, cell-based, fluorescence, calcium; shares compounds with TAAR1 antag; counterscreen cell line, antagonist mode; inhibition, % at 3 µM; 2,400 tested, 77% active; AID 651780, 2012; in the data active = inhibition above about 22%;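 note: CHO-Ga16 host cells stimulated with ATP at an EC80 level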
TAAR1 ant conf = human TAAR1 antagonists, retest of hits, confirmation, cell-based, fluorescence. shares compounds with TAAR1 antag. TAAR1-expressing cells, fluorescence antagonist read-out. inhibition, % at 3 µM. 2,400 tested, 40% active; in the data active = inhibition above about 49%;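 note: CHO-Ga16 host cells challenged with agonist PEA near its EC80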
Ga16 nonsel ag = calcium activation in Ga16-expressing cells, counter-screen for TAAR1 antagonist project, cell-based, fluorescence. activation, % at 3 µM. AID 651953, 2012. shares compounds with TAAR1 antag. 2,400 tested, 18% active. agonist counterscreen; in the data active = activation above about 12%
TAAR1 ag counter = TAAR1 activation by candidate antagonists – cell-based, fluorescence, counter-screen for TAAR1 antagonist project. shares compounds with TAAR1 antag. hTAAR1 cell line, agonist mode. activation, % at 3 µM. 2,400 tested, 2% active; in the data active = activation above about 37%;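 note: CHO cells stably expressing TAAR1 with calcium dye readout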
Large screens that a line does not name were inactive (follow-up assays come after a bar, where shown).

COc1ccc(OC)c(CCNC(=O)c2ccc(CS(=O)Cc3cccc(Cl)c3)o2)c1 (stereo not given)	none
COc1cccc(COC(=O)C2CCN(S(=O)(=O)c3ccc(C)cc3)CC2)c1OC	none
Cc1ccc2c(c1)N(CC(=O)NCCCc1ccccc1)C(=O)c1cccnc1O2	TAAR1 antag 73 | nonsel antag count 27 | TAAR1 ant conf inactive | Ga16 nonsel ag inactive | TAAR1 ag counter inactive
COc1ccc(N(C)S(=O)(=O)c2cccc(C(=O)Nc3ccc(-n4cnnn4)cc3)c2)cc1	TAAR1 antag 75.0 | nonsel antag count 46.6 | TAAR1 ant conf 51.6 | Ga16 nonsel ag 13.3 | TAAR1 ag counter inactive
Clc1cccc(-c2nc(NCCN3CCOCC3)c3ccccc3n2)c1	TAAR1 antag 64 | nonsel antag count 32 | TAAR1 ant conf 55 | Ga16 nonsel ag 16 | TAAR1 ag counter inactive
CCOC(=O)Cn1c(=O)oc2cc(S(=O)(=O)N(C)Cc3ccccc3)ccc21	TAAR1 antag 65 | nonsel antag count inactive | TAAR1 ant conf inactive | Ga16 nonsel ag inactive | TAAR1 ag counter inactive
Cc1ccc(C)c(Nc2ccc3nonc3c2[N+](=O)[O-])c1	none (no result: OXTR potentiate, V1R ag counter, OXTR ag)
COc1cc(/C=C(\C#N)c2nc3ccccc3[nH]2)cc(Br)c1OCc1ccccc1	TAAR1 antag 59.8 | nonsel antag count 46.9 | TAAR1 ant conf 56.4 | Ga16 nonsel ag inactive | TAAR1 ag counter inactive
COc1ccc(CNC(=O)C(c2ccco2)N(Cc2ccccc2)C(=O)Cc2cccs2)cc1 (stereo not given)	TAAR1 antag 85 | nonsel antag count 33 | TAAR1 ant conf 55 | Ga16 nonsel ag 12 | TAAR1 ag counter inactive
COC(=O)c1cc2ccccc2c(-c2c(O)ccc3ccccc23)c1O	none
COc1ccccc1CN(C)C(=O)c1cc(-c2cccs2)nc2ccccc12	TAAR1 antag 70 | nonsel antag count 37 | TAAR1 ant conf 56 | Ga16 nonsel ag inactive | TAAR1 ag counter inactive
COc1ccc(C2(c3ccc(OC)cc3)NC(=O)N(CC(=O)Nc3ccc(OC(F)F)cc3)C2=O)cc1	none
O=C(CSc1nnc(-c2ccc(Br)cc2)o1)Nc1cccc2ccccc12	TAAR1 antag 59 | nonsel antag count 30 | TAAR1 ant conf inactive | Ga16 nonsel ag inactive | TAAR1 ag counter inactive
O=C(CNC(=O)c1ccc(Br)o1)Nc1cccc(-c2cnc3ccccc3n2)c1	TAAR1 antag 64 | nonsel antag count 33 | TAAR1 ant conf 52 | Ga16 nonsel ag 12 | TAAR1 ag counter inactive
CC1Sc2ccc(S(=O)(=O)CCC(=O)NCc3cccs3)cc2NC1=O (stereo not given)	none
CCCCCCCC[n+]1cccc(C(=O)N(CC)CC)c1	none
Cc1cc(C(F)(F)F)c(C#N)c(SCC(=O)Nc2nc3cc(Br)ccc3s2)n1	none
Cn1c(=O)c(C(=O)NNC(=O)c2ccccc2Br)c(O)c2ccccc21	none
COc1ccc(/C=N/Nc2nc(-c3ccc(C)cc3)c(NC(C)=O)s2)cc1	TAAR1 antag 51 | nonsel antag count inactive | TAAR1 ant conf inactive | Ga16 nonsel ag inactive | TAAR1 ag counter inactive
O=C(NCCCNC(=O)c1ccc(Cl)cc1Cl)c1cnccn1	none
CCOc1ccc(CC(=O)NNC(=S)NC2CCCCC2)cc1OCC	none
O=C(Cc1ccc(Cl)cc1)NN1C(=O)c2ccccc2C1=O	none
CS(=O)c1nc(-c2ccc(Br)cc2)cc(-c2ccccc2)c1C#N (stereo not given)	TAAR1 antag 70 | nonsel antag count 27 | TAAR1 ant conf 53 | Ga16 nonsel ag inactive | TAAR1 ag counter inactive
O=C(NCCN1C(=O)S/C(=C\c2ccc(F)cc2)C1=O)c1cccc(S(=O)(=O)N2CCOCC2)c1	TAAR1 antag 70 | nonsel antag count 43 | TAAR1 ant conf 60 | Ga16 nonsel ag 15 | TAAR1 ag counter inactive
O=C1C(Cc2ccccc2)Nc2ncnc(N3CCc4ccccc4C3)c2N1Cc1ccc(Cl)cc1 (stereo not given)	none (no result: TAAR1 agonist, TAAR1 antag)
C=CCOC(=O)C1=C[C@H](c2cn(C(C)=O)c3ccccc23)C[C@H](OCc2ccc(CO)cc2)O1	TAAR1 antag 75 | nonsel antag count 38 | TAAR1 ant conf 52 | Ga16 nonsel ag inactive | TAAR1 ag counter inactive
COCCn1cnc2c(c1=O)c1nc3ccccc3nc1n2/N=C/c1cccc(OC)c1	TAAR1 antag 53 | nonsel antag count 27 | TAAR1 ant conf inactive | Ga16 nonsel ag inactive | TAAR1 ag counter inactive
Cc1ccc(CNC(=O)CSc2ccc(-c3ccco3)nn2)cc1	none
CCOC(=O)C1=C(COC(=O)CSc2ccc(Br)cc2)NC(=O)NC1C (stereo not given)	none
O=C(COc1ccccc1CNC[C@H]1O[C@@H](n2ccc(=O)[nH]c2=O)[C@H](O)[C@@H]1O)N1CCCCC1	none (no result: OXTR potentiate, V1R ag counter, OXTR ag)
CC(C)(C)OC(=O)NCCCCCNC(=O)c1nc[nH]c1C(=O)NCC(=O)OCc1ccccc1	TAAR1 antag 78 | nonsel antag count 38 | TAAR1 ant conf 62 | Ga16 nonsel ag 13 | TAAR1 ag counter inactive
Cc1c(C(=O)Nc2ccc3c(c2)OCO3)sc2nc(-c3ccccc3)cn12	TAAR1 antag 84.7 | nonsel antag count 43.9 | TAAR1 ant conf 63.2 | Ga16 nonsel ag 11.8 | TAAR1 ag counter inactive
Cc1c(NC(=O)CSc2ccc(Cl)cc2)cccc1-c1nc2ncccc2o1	TAAR1 antag 60 | nonsel antag count 31 | TAAR1 ant conf inactive | Ga16 nonsel ag inactive | TAAR1 ag counter inactive
Cc1cc(C)cc(C(=O)NC(=S)Nc2ccc3c(c2)OCCO3)c1	none
